Shown are actives, neighbours in structure and some others; about 4.5% of the full set was active somewhere.
OX1R antag-1: antagonists of human orexin 1 receptor (OX1R) | 330,000 tested, 1.8% active | inhibition, % at 6.6 µM | OX1R-expressing cells, FRET antagonist read-out | O43613 | AID 485270; in the data active = inhibition mostly above about 38%, no sharp cut-off; inactive = mostly below about 40%
OX1R antag-2: antagonists of human orexin 1 receptor; CHO/OX1R cells, Fluo-8 calcium fluorescence, orexin A; inhibition, % at 5 µM; 330,000 tested, 0.43% active;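 active = inhibition above its plate's threshold, mean inhibition of all tested compounds on the plate plus 3 SD, cut at about 37% in these data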
GPR7 antagonist: antagonists of human GPR7 (neuropeptides B/W receptor 1); P48145; GPR7-expressing cells, fluorescence antagonist assay; inhibition, % at 4.4 µM; 290,000 tested, 1.1% active; in the data active = inhibition above about 16%, passing the limit was not always enough;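 also: cells stimulated with the agonist NPW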
Target sequence (P48145 whole entry, looked up): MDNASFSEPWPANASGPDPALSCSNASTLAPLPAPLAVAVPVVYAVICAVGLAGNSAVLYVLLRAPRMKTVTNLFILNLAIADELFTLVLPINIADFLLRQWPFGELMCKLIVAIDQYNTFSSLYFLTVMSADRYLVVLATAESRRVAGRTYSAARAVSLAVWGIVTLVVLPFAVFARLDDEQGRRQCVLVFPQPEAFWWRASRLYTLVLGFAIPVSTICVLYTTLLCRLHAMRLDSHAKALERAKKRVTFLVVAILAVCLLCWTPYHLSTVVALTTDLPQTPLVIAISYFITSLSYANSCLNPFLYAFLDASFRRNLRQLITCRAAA
CHO parental Ca: counter-screen: ATP calcium response change in parental CHO cells. inhibition, % at 5.6 µM. 330,000 tested, 0.63% active. parental CHO-K1, ATP-induced calcium, Fluo-8 fluorescence;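 active = inhibition above that plate's mean sample inhibition plus 3 SD, cut at about 26% in these data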
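Assay system: parental CHO cells; Read-out basis: percent inhibition of ATP-evoked calcium rise, normalized to controls; Benchmarks: ATP and no-ATP DMSO wells; Compound dosing: single nominal dose of 5.6 µM per compound; Signal: Fluo-8 calcium dye fluorescence; Also added: ATP as calcium-mobilizing challenge; Repeats: singlicate.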
TAAR1 agonist: agonists of human TAAR1; Q96RJ0; CHO RD-HGA16 TAAR1, Fluo-8 calcium fluorescence; vehicle wells 0%, saturating PEA agonist 100%; activation, % at 3 µM; 360,000 tested, 0.99% active; AID 624467;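 active = activation above the mean activation of all test compounds in the run plus 3 SD, cut at about 38% in these data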
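Test system: RD-HGA16 (CHO) cells co-expressing Gα16 and hTAAR1; dosing: one-point dosing at 3 µM (nominal); timing: 17-24 h seeding, 75 min 37 °C dye, 30 min RT; signal: kinetic Fluo-8 calcium fluorescence; read-out basis: % activation relative to PEA EC100 response; controls: DMSO and PEA EC100; replicates: n 1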
TAAR1 antagonist: antagonists of human TAAR1; Q96RJ0; inhibition, % at 3 µM; AID 624466; CHO RD-HGA16 TAAR1, Fluo-8 calcium fluorescence, antagonist; 360,000 tested, 1.5% active;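 active = inhibition above a per-plate cutoff, the mean inhibition of test compounds on that plate plus 3 SD, cut at about 49% in these data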
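test system = CHO RD-HGA16 cells bearing hTAAR1 | replication = singlicate | controls = DMSO-only wells and EC80 β-PEA-stimulated wells | reagent = EC80 β-phenethylamine stimulus | read-out basis = percent inhibition of PEA-evoked calcium signal, max/basal emission ratio | schedule = seeding 17-24 h prior, 75-min 37 °C, 30-min RT dye loading | signal = kinetic Fluo-8 calcium fluorescence measurement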
TAAR1 ag confirm: confirmation of human TAAR1 agonists; shares compounds with TAAR1 agonist; CHO RD-HGA16 TAAR1, Fluo-8 calcium fluorescence; scaled: DMSO 0%, maximal phenethylamine 100%; activation, % at 3 µM; 2,400 tested, 82% active;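 active = activation above a cutoff set at the run's mean compound activation plus 3 SD, cut at about 39% in these data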
Ga16 ag counter: nonselective agonism, TAAR1 counter-screen; 2,400 tested, 50% active; activation, % at 3 µM; AID 651787; shares compounds with TAAR1 agonist; CHO-Ga16 parental, Fluo-8 calcium fluorescence; normalized to maximal ATP response, DMSO zero;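 active = activation above the run cutoff, the mean activation over all tested wells plus 3 SD, cut at about 12% in these data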
TAAR1 desens: counter-screen for human TAAR1 agonists: agonists that desensitize TAAR1; shares compounds with TAAR1 agonist; CHO RD-HGA16 hTAAR1, Fluo-8 calcium, beta-PEA response inhibition; inhibition, % at 3 µM; 2,400 tested, 46% active;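 active = inhibition above the run cutoff, the mean inhibition of all test compounds plus 3 SD, cut at about 49% in these data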;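 also: beta-PEA stimulus applied at its EC80; loss of beta-PEA calcium signal after compound pretreatment read as receptor desensitization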
Ga16 antag count: nonselective Ga16 antagonism, counter-screen | shares compounds with TAAR1 agonist | CHO-Ga16 ATP-induced calcium, Fluo-8 fluorescence | inhibition, % at 3 µM | 2,400 tested, 39% active;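 active = inhibition above the plate's mean compound inhibition plus 3 SD, computed per plate, cut at about 22% in these data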
A number is an active result.

How did Cc1ccc(-n2c(C)nnc2SCC(=O)N(C)c2c(N)n(Cc3ccccc3)c(=O)[nH]c2=O)cc1 do in these assays?
OX1R antag-1: inactive; OX1R antag-2: inactive; CHO parental Ca: inactive; TAAR1 agonist: inactive; TAAR1 antagonist: inactive

Results for O=C(Nc1cccnc1)c1cc(Br)c(Br)s1 ?
OX1R antag-1: inactive; OX1R antag-2: inactive; CHO parental Ca: inactive; TAAR1 agonist: 91; TAAR1 antagonist: inactive; TAAR1 ag confirm: 75; Ga16 ag counter: 59; TAAR1 desens: 50; Ga16 antag count: 23

What do the screens show for `Cc1ccc(-c2nc(NCc3ccco3)c3ccccc3n2)cc1`?
OX1R antag-1: inactive; OX1R antag-2: inactive; GPR7 antagonist: inactive; CHO parental Ca: inactive; TAAR1 agonist: inactive; TAAR1 antagonist: inactive

What do the screens show for `Cc1cc(Br)cn2c(Cc3cccc(F)c3)c(-c3ccco3)nc12`?
TAAR1 agonist: inactive; TAAR1 antagonist: inactive

What do the screens show for `Cc1nnc(Sc2cc(NCCO)c([N+](=O)[O-])c3nonc23)s1`?
GPR7 antagonist: inactive; TAAR1 agonist: inactive; TAAR1 antagonist: inactive

What do the screens show for `COc1ccc(/C=C2\SC(N3CCCCC3)=NC2=O)cc1`?
OX1R antag-1: inactive; OX1R antag-2: inactive; GPR7 antagonist: inactive; CHO parental Ca: inactive; TAAR1 agonist: inactive; TAAR1 antagonist: inactive

How did Cc1cc(C(=O)N/N=C/c2c(C)[nH]c3ccccc23)n[nH]1 do in these assays?
OX1R antag-1: inactive; OX1R antag-2: inactive; GPR7 antagonist: inactive; CHO parental Ca: inactive; TAAR1 agonist: inactive; TAAR1 antagonist: inactive

What do the screens show for `Cc1cc(NS(=O)(=O)c2ccccc2)c(C)c(Cl)c1O`?
OX1R antag-1: inactive; OX1R antag-2: inactive; CHO parental Ca: inactive; TAAR1 agonist: 55; TAAR1 antagonist: inactive; TAAR1 ag confirm: 67; Ga16 ag counter: 26; TAAR1 desens: inactive; Ga16 antag count: inactive

What do the screens show for `COc1ccc(NC(=O)Cn2nnc(C(=O)NCc3ccc4c(c3)OCO4)c2N)c(OC)c1`?
OX1R antag-1: inactive; OX1R antag-2: inactive; GPR7 antagonist: inactive; CHO parental Ca: inactive; TAAR1 agonist: inactive; TAAR1 antagonist: inactive

Results for COc1ccc(/C=N/Nc2nnc(C)n2N)cc1OC ?
OX1R antag-1: inactive; OX1R antag-2: inactive; GPR7 antagonist: inactive; CHO parental Ca: inactive; TAAR1 agonist: inactive; TAAR1 antagonist: inactive

What do the screens show for `CC(=O)Nc1ccc(NC(=O)Nc2ccccc2)cc1`?
OX1R antag-1: inactive; OX1R antag-2: inactive; GPR7 antagonist: inactive; CHO parental Ca: inactive; Ga16 ag counter: inactive; Ga16 antag count: inactive

Results for CCOC(OCC)c1cc2ccccc2cn1 ?
OX1R antag-1: inactive; OX1R antag-2: inactive; CHO parental Ca: inactive; TAAR1 agonist: inactive; TAAR1 antagonist: inactive

How did CCOC(=O)c1cncc(C#CCOC(=O)Nc2ccc(OC(F)(F)F)cc2)c1 do in these assays?
OX1R antag-1: inactive; OX1R antag-2: inactive; GPR7 antagonist: inactive; CHO parental Ca: inactive; TAAR1 agonist: 51; TAAR1 antagonist: 73; TAAR1 ag confirm: 49; Ga16 ag counter: 32; TAAR1 desens: 81; Ga16 antag count: 62

How did Cc1c(NCc2cc(Cl)ccc2O)c(=O)n(-c2ccccc2)n1C do in these assays?
OX1R antag-1: inactive; OX1R antag-2: inactive; GPR7 antagonist: inactive; CHO parental Ca: inactive; TAAR1 agonist: 50; TAAR1 antagonist: inactive; TAAR1 ag confirm: inactive; Ga16 ag counter: inactive; TAAR1 desens: inactive; Ga16 antag count: inactive

What do the screens show for `Cc1ccc(C)c(NC(=O)N2CCc3ccccc3C2)c1`?
OX1R antag-1: inactive; OX1R antag-2: inactive; GPR7 antagonist: inactive; CHO parental Ca: inactive; TAAR1 agonist: 86; TAAR1 antagonist: inactive; TAAR1 ag confirm: 73; Ga16 ag counter: inactive; TAAR1 desens: inactive; Ga16 antag count: inactive

Source: PubChem BioAssay (The Scripps Research Institute Molecular Screening Center)
